Source: ChEMBL document CHEMBL4196177, “Synthesis, Evaluation, and Structure-Activity Relationship Study of Lanosterol Derivatives To Reverse Mutant-Crystallin-Induced Protein Aggregation” (J Med Chem, 2018)
Activity calls are given as the source filed them. The rule behind the calls is not given here.

Key:
Format in all cases: cell-based
[1] = tested on: T1, Alpha-crystallin B chain (Homo sapiens), P02511 [R120G]; test: Inhibition of alpha-crystallin B R120G mutant (unknown origin)-induced intracellular protein aggregation expressed in human HeLa cells at 4 uM incubated for 6 to 8 hrs by fluorescence microscopy relative to untreated control
T1 sequence (whole entry): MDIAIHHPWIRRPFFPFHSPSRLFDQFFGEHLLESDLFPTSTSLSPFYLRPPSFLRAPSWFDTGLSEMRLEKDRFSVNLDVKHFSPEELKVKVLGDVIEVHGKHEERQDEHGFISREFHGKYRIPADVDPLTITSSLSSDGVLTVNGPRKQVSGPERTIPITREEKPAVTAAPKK
In short: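 Cells were transfected with mutant crystallin constructs using Lipofectamine 2000 and cultured for 16 h until the overexpressed mutants formed aggregates. Compounds were then added to the culture medium and incubated for 6~8 h. Aggregate dissolution was scored by fluorescence microscopy. For αB R120G, % inhibition at 0.4 and 4 µM was calculated against DMSO-treated cells; values are mean ± error.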

[2] = tested on: T2, Gamma-crystallin C (Homo sapiens), P07315 [G129C]; test: Inhibition of gamma-crystallin C G129C mutant (unknown origin)-induced cytotoxicity in human HeLa cells assessed as increase in cell viability at 0.04 to 4 uM incubated for 12 hrs by CCK8 assay
T2 sequence (whole entry): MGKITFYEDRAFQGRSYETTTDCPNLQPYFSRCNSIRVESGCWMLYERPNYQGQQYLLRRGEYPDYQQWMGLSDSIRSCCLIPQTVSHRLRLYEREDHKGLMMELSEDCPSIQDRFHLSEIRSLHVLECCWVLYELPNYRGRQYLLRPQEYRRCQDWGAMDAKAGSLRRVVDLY

HeLa = test: Toxicity in human HeLa cells transfected with peGFP-N1 assessed as reduction in cell viability of at 0.04 to 4 uM incubated for 12 hrs by CCK8 assay
[3] = tested on: T3, Beta-crystallin B2 (Homo sapiens), P43320 [V187E]; test: Inhibition of beta-crystallin B2 V187E mutant (unknown origin)-induced cytotoxicity in human HeLa cells assessed as increase in cell viability at 0.04 to 4 uM incubated for 12 hrs by CCK8 assay
T3 sequence (whole entry): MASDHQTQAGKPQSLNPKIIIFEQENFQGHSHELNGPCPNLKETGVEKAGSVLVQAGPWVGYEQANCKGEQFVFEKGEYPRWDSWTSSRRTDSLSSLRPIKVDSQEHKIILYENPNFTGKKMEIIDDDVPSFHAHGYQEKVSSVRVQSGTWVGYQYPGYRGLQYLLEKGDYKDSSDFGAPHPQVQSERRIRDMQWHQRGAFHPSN

[4] = tested on: T3, Beta-crystallin B2 (Homo sapiens), P43320 [V187E]; test: Inhibition of beta-crystallin B2 V187E mutant (unknown origin)-induced cytotoxicity in human HLE-B3 cells assessed as increase in cell viability at 0.04 to 4 uM incubated for 12 hrs by CCK8 assay
[5] = Toxicity in human HLE-B3 cells transfected with peGFP-N1 assessed as reduction in cell viability of at 0.04 to 4 uM incubated for 12 hrs by CCK8 assay
[6] = tested on: T1, Alpha-crystallin B chain (Homo sapiens), P02511 [R120G]; test: Inhibition of alpha-crystallin B R120G mutant (unknown origin)-induced cytotoxicity in human HeLa cells assessed as increase in cell viability at 0.04 to 4 uM incubated for 12 hrs by CCK8 assay
[7] = tested on: T2, Gamma-crystallin C (Homo sapiens), P07315 [G129C]; test: Inhibition of gamma-crystallin C G129C mutant (unknown origin)-induced cytotoxicity in human HLE-B3 cells assessed as increase in cell viability at 0.04 to 4 uM incubated for 12 hrs by CCK8 assay
[8] = tested on: T1, Alpha-crystallin B chain (Homo sapiens), P02511 [R120G]; test: Inhibition of alpha-crystallin B R120G mutant (unknown origin)-induced cytotoxicity in human HLE-B3 cells assessed as increase in cell viability at 0.04 to 4 uM incubated for 12 hrs by CCK8 assay
[9] = tested on: T4, Alpha-crystallin A chain (Homo sapiens), P02489 [Y118D]; test: Inhibition of alpha-crystallin A Y118D mutant (unknown origin)-induced intracellular protein aggregation expressed in human HeLa cells or HLE-B3 cells at 4 uM incubated for 6 to 8 hrs by fluorescence microscopy relative to untreated control
T4 sequence (whole entry): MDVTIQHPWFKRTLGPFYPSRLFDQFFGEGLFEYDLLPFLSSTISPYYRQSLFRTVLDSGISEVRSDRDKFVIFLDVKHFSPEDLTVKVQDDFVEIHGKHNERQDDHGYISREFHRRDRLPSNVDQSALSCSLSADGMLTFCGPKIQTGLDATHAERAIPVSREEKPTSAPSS
In short: (§1)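 Cells were transfected with mutant crystallin and incubated 16 h to overexpress it and form aggregates. Compounds were then added to the medium for 6~8 h. Aggregates were scored by fluorescence microscopy, and percent inhibition was calculated against DMSO-treated cells.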

[10] = tested on: T5, Gamma-crystallin D (Homo sapiens), P07320 [W43R]; test: Inhibition of gamma-crystallin D W43R mutant (unknown origin)-induced intracellular protein aggregation expressed in human HeLa cells or HLE-B3 cells at 4 uM incubated for 6 to 8 hrs by fluorescence microscopy relative to untreated control; in short: as §1
T5 sequence (whole entry): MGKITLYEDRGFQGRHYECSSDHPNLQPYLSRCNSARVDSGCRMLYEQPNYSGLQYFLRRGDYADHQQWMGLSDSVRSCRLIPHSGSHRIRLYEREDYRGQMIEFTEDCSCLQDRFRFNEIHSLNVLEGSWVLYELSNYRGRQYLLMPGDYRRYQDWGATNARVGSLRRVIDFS

[11] = tested on: T2, Gamma-crystallin C (Homo sapiens), P07315 [G129C]; test: Inhibition of gamma-crystallin C G129C mutant (unknown origin)-induced intracellular protein aggregation expressed in human HeLa cells or HLE-B3 cells at 4 uM incubated for 6 to 8 hrs by fluorescence microscopy relative to untreated control; in short: as §1
[12] = tested on: T3, Beta-crystallin B2 (Homo sapiens), P43320 [V187E]; test: Inhibition of beta-crystallin B2 V187E mutant (unknown origin)-induced intracellular protein aggregation expressed in human HeLa cells or HLE-B3 cells at 4 uM incubated for 6 to 8 hrs by fluorescence microscopy relative to untreated control; in short: as §1

O=C1O[C@H]([C@@H](O)CO)C([O-])=C1O.[Na+]
inhibition [1]: inactive

N[C@@H](CCC(=O)N[C@@H](CS)C(=O)NCC(=O)O)C(=O)O
inhibition [1]: inactive

O=C(O)c1cc(O)c2c3nc4ccccc4oc-3cc(=O)c2n1
inhibition [1]: inactive

O=C(O)COc1nn(Cc2ccccc2)c2ccccc12
inhibition [1]: inactive

C[C@H](CCCC(C)(C)O)[C@H]1CC[C@H]2[C@@H]3CC=C4C[C@@H](O)CC[C@]4(C)[C@H]3CC[C@]12C
inhibition [2]: inactive
Activity (HeLa): Toxic
inhibition [3]: inactive
inhibition [4]: inactive
Activity [5]: Toxic
inhibition [6]: inactive
inhibition [7]: inactive
inhibition [8]: inactive
inhibition [9]: Active

CC(C)=CCC[C@@H](C)[C@H]1CC[C@@]2(C)C3=C(CC[C@]12C)[C@@]1(C)CC[C@H](O)C(C)(C)[C@@H]1CC3
inhibition [10]: Active
inhibition [11]: Active
inhibition [12]: Active
inhibition [9]: Active
